According to ChEMBL document CHEMBL1135734, “Side-chain lactam-bridge conformational constraints differentiate the activities of salmon and human calcitonins and reveal a new design concept for potent calcitonin analogues” (J Med Chem, 2002):
Positions of bridges follow the written chain, without caps; N, C: chain ends. Non-standard residues stand in square brackets, D forms with d. Residues, ends and D or L forms follow the SMILES beside them. Nle = CCCC[C@H](N)C(=O)O

Tests used:
[1] = biological target: T1, Calcitonin receptor (Rattus norvegicus) (UniProt P32214); assay: Affinity for calcitonin receptor of rat brain relative to [125I]-salmon calcitonin
T1 sequence (whole entry): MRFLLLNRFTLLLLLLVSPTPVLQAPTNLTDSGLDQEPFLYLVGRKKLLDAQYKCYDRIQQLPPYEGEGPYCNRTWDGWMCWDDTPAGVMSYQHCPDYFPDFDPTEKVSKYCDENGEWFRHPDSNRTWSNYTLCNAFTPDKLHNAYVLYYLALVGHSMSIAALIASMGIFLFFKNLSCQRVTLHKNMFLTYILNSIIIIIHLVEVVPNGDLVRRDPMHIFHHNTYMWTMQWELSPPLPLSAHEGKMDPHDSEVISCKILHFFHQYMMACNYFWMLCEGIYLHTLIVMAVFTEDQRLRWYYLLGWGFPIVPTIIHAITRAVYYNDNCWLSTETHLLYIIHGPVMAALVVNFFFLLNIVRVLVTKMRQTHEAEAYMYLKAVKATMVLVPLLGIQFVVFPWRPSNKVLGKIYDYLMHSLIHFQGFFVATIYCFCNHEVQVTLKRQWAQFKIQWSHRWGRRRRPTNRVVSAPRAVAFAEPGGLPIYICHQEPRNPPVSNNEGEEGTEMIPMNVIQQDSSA
Outline: (§1)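 Male Sprague–Dawley rat (250–350 g) brain membranes (~0.63 mg protein/tube) were shaken on ice for 30 min with 10 pM final [125I-Tyr22]sCT and competitor in 50 mM Tris-HCl pH 7.4 with 34 μM bacitracin. Tubes were centrifuged and the pellets washed, SDS-solubilized and scintillation counted. Nonspecific binding was taken with 1 μM sCT. IC50 came from probit analysis, and relative affinity set sCT = 100%.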

[2] = biological target: T2, Calcitonin receptor (Homo sapiens) (UniProt P30988)
T2 sequence (whole entry): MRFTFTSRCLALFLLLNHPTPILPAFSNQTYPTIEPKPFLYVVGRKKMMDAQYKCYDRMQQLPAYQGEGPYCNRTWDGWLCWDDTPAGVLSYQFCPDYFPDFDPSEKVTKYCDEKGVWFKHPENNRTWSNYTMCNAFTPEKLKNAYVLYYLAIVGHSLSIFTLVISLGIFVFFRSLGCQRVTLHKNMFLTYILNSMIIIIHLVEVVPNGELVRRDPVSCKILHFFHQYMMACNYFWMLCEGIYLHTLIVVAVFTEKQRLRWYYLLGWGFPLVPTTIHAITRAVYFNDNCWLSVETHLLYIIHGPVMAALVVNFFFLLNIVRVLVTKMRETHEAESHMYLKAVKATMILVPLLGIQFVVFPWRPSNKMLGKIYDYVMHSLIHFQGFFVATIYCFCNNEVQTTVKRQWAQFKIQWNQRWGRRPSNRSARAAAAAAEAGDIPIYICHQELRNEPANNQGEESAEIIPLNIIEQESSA

Calcitonin receptor [3] = biological target: T3, Calcitonin receptor (Homo sapiens, UniProt P30988); assay: Inhibition of [125I]-salmon calcitonin (sCT) binding to human calcitonin receptor I1 expressed in HEK293 cells; type: cell-based
T3 sequence (P30988 whole entry): T2 sequence (whole entry)

Calcitonin receptor [4] = biological target: T4, Calcitonin receptor (Rattus norvegicus, UniProt P32214); assay: Displacement of [125I]-salmon calcitonin (sCT) from calcitonin receptor of rat brain; outline: as §1
T4 sequence (P32214 whole entry): T1 sequence (whole entry)

Row | SMILES | Relative affinity [1] | ED50 [2] | Ki (Calcitonin receptor [3]; hek293) | IC50 (Calcitonin receptor [4]) | Ki (Calcitonin receptor [3])
1 | CC(C)C[C@H](NC(=O)[C@H](CCCCN)NC(=O)CNC(=O)[C@H](CC(C)C)NC(=O)[C@@H](NC(=O)[C@H](CS)NC(=O)[C@@H](NC(=O)[C@H](CO)NC(=O)[C@H](CC(C)C)NC(=O)[C@H](CC(N)=O)NC(=O)[C@H](CO)NC(=O)[C@@H](N)CS)[C@@H](C)O)C(C)C)C(=O)N[C@@H](CO)C(=O)N[C@@H](CCC(N)=O)C(=O)N[C@@H](CCC(=O)O)C(=O)N[C@@H](CC(C)C)C(=O)N[C@H]1CC(=O)NCCCC[C@@H](C(=O)N[C@@H](Cc2ccc(O)cc2)C(=O)N2CCC[C@H]2C(=O)N[C@@H](CCCN=C(N)N)C(=O)N[C@H](C(=O)N[C@@H](CC(N)=O)C(=O)N[C@H](C(=O)NCC(=O)N[C@@H](CO)C(=O)NCC(=O)N[C@H](C(=O)N2CCC[C@H]2C(N)=O)[C@@H](C)O)[C@@H](C)O)[C@@H](C)O)NC(=O)[C@H](Cc2c[nH]cn2)NC(=O)[C@H](CC(C)C)NC(=O)[C@H](CCCCN)NC1=O (H-CSNLSTCVLGKLSQELDKLHKYPRTNTGSGTP-NH2; lactam 17-21) | – | – | 0.05 nM | 0.18 nM | –
2 | CC(C)C[C@H](NC(=O)[C@H](CCCCN)NC(=O)CNC(=O)[C@H](CC(C)C)NC(=O)[C@@H](NC(=O)[C@@H]1CSSC[C@H](N)C(=O)N[C@@H](CO)C(=O)N[C@@H](CC(N)=O)C(=O)N[C@@H](CC(C)C)C(=O)N[C@@H](CO)C(=O)N[C@@H]([C@@H](C)O)C(=O)N1)C(C)C)C(=O)N[C@@H](CO)C(=O)N[C@@H](CCC(N)=O)C(=O)N[C@@H](CCC(=O)O)C(=O)N[C@@H](CC(C)C)C(=O)N[C@@H](Cc1c[nH]cn1)C(=O)N[C@@H](CCCCN)C(=O)N[C@@H](CC(C)C)C(=O)N[C@@H](CCC(N)=O)C(=O)N[C@H](C(=O)N[C@@H](Cc1ccc(O)cc1)C(=O)N1CCC[C@H]1C(=O)N[C@@H](CCCNC(=N)N)C(=O)N[C@H](C(=O)N[C@@H](CC(N)=O)C(=O)N[C@H](C(=O)NCC(=O)N[C@@H](CO)C(=O)NCC(=O)N[C@H](C(=O)N1CCC[C@H]1C(N)=O)[C@@H](C)O)[C@@H](C)O)[C@@H](C)O)[C@@H](C)O | – | – | – | 0.377 nM | […]
3 | CCCC[C@H](NC(=O)[C@H](Cc1c[nH]cn1)NC(=O)[C@H](CC(C)C)NC(=O)[C@H](CCCCN)NC(=O)[C@H](CC(N)=O)NC(=O)[C@H](CC(C)C)NC(=O)[C@H](CCC(=O)O)NC(=O)[C@H](CCC(N)=O)NC(=O)[C@H](CO)NC(=O)[C@H](CC(C)C)NC(=O)[C@H](CCCCN)NC(=O)CNC(=O)[C@H](CC(C)C)NC(=O)[C@@H](NC(=O)[C@@H]1CSSC[C@H](N)C(=O)N[C@@H](CO)C(=O)N[C@@H](CC(N)=O)C(=O)N[C@@H](CC(C)C)C(=O)N[C@@H](CO)C(=O)N[C@@H]([C@@H](C)O)C(=O)N1)C(C)C)C(=O)N[C@@H](Cc1ccc(O)cc1)C(=O)N1CCC[C@H]1C(=O)N[C@@H](CCCN=C(N)N)C(=O)N[C@H](C(=O)N[C@@H](CC(N)=O)C(=O)N[C@H](C(=O)NCC(=O)N[C@@H](CO)C(=O)NCC(=O)N[C@H](C(=O)N1CCC[C@H]1C(N)=O)[C@@H](C)O)[C@@H](C)O)[C@@H](C)O (H-CSNLSTCVLGKLSQELNKLH[Nle]YPRTNTGSGTP-NH2; disulfide 1-7) | – | – | 0.069 nM | 0.408 nM | –

Further lines, with some results ahead:

Row | Relative affinity [1] | ED50 [2] | Ki (Calcitonin receptor [3]; hek293) | IC50 (Calcitonin receptor [4]) | SMILES | Ki (Calcitonin receptor [3])
4 | 0.015 | 0.6 nM | – | – | CC[C@H](C)[C@H](NC(=O)[C@H](C)NC(=O)[C@@H](NC(=O)[C@H](CCC(N)=O)NC(=O)[C@H]1CCCN1C(=O)[C@H](Cc1ccccc1)NC(=O)[C@@H](NC(Cc1c[nH]cn1)C(=O)N[C@@H](Cc1ccccc1)C(=O)[C@H](CCCCN)NC(=O)[C@H](CC(N)=O)NC(=O)[C@H](Cc1ccccc1)NC(=O)[C@H](CC(=O)O)NC(=O)[C@H](CCC(N)=O)NC(=O)[C@@H](NC(=O)[C@H](Cc1ccc(O)cc1)NC(=O)[C@@H](NC(=O)CNC(=O)[C@H](CC(C)C)NC(=O)[C@H](CCSC)NC(=O)[C@H](CS)NC(=O)[C@@H](NC(=O)[C@H](CO)NC(=O)[C@H](CC(C)C)NC(=O)[C@H](CC(N)=O)NC(=O)CNC(=O)[C@@H](N)CS)[C@@H](C)O)[C@@H](C)O)[C@@H](C)O)[C@@H](C)O)[C@@H](C)O)C(=O)NCC(=O)N[C@H](C(=O)NCC(=O)N[C@@H](C)C(=O)N1CCC[C@@H]1C(N)=O)C(C)C (some centres undefined) | –
5 | – | – | > 2500 nM | > 5000 nM | CC[C@H](C)[C@H](NC(=O)[C@H](C)NC(=O)[C@@H](NC(=O)[C@H](CCC(N)=O)NC(=O)[C@@H]1CCCN1C(=O)[C@H](Cc1ccccc1)NC(=O)[C@@H](NC(=O)[C@H](Cc1cnc[nH]1)NC(=O)CNC(=O)[C@@H]1CCCN1C(=O)[C@H](CC(N)=O)NC(=O)[C@H](Cc1ccccc1)NC(=O)[C@H](CC(=O)O)NC(=O)[C@H](CCC(N)=O)NC(=O)[C@@H](NC(=O)[C@H](Cc1ccc(O)cc1)NC(=O)[C@@H](NC(=O)CNC(=O)[C@H](CC(C)C)NC(=O)[C@H](CCSC)NC(=O)[C@@H]1CSSC[C@H](N)C(=O)NCC(=O)N[C@@H](CC(N)=O)C(=O)N[C@@H](CC(C)C)C(=O)N[C@@H](CO)C(=O)N[C@@H]([C@@H](C)O)C(=O)N1)[C@@H](C)O)[C@@H](C)O)[C@@H](C)O)[C@@H](C)O)C(=O)NCC(=O)N[C@H](C(=O)NCC(=O)N[C@@H](C)C(=O)N1CCC[C@H]1C(N)=O)C(C)C (H-CGNLSTCMLGTYTQDFNPGHTFPQTAIGVGAP-NH2; disulfide 1-7) | –
6 | – | – | 400 nM | > 5000 nM | CC[C@H](C)[C@H](NC(=O)[C@H](C)NC(=O)[C@@H](NC(=O)[C@H](CCC(N)=O)NC(=O)[C@@H]1CCCN1C(=O)[C@H](Cc1ccccc1)NC(=O)[C@@H](NC(=O)[C@H](Cc1c[nH]cn1)NC(=O)[C@@H]1CCCN1C(=O)[C@H](CCCCN)NC(=O)[C@H](CC(N)=O)NC(=O)[C@H](Cc1ccccc1)NC(=O)[C@H](CC(=O)O)NC(=O)[C@H](CCC(N)=O)NC(=O)[C@@H](NC(=O)[C@H](Cc1ccc(O)cc1)NC(=O)[C@@H](NC(=O)CNC(=O)[C@H](CC(C)C)NC(=O)[C@H](CCSC)NC(=O)[C@@H]1CSSC[C@H](N)C(=O)NCC(=O)N[C@@H](CC(N)=O)C(=O)N[C@@H](CC(C)C)C(=O)N[C@@H](CO)C(=O)N[C@@H]([C@@H](C)O)C(=O)N1)[C@@H](C)O)[C@@H](C)O)[C@@H](C)O)[C@@H](C)O)C(=O)NCC(=O)N[C@H](C(=O)NCC(=O)N[C@@H](C)C(=O)N1CCC[C@H]1C(N)=O)C(C)C (H-CGNLSTCMLGTYTQDFNKPHTFPQTAIGVGAP-NH2; disulfide 1-7) | –
7 | – | – | 195 nM | 60 nM | CC[C@H](C)[C@H](NC(=O)[C@H](C)NC(=O)[C@@H](NC(=O)[C@H](CCC(N)=O)NC(=O)[C@@H]1CCCN1C(=O)[C@H](Cc1ccccc1)NC(=O)[C@@H]1CCCCNC(=O)C[C@H](NC(=O)[C@H](Cc2ccccc2)NC(=O)[C@H](CC(=O)O)NC(=O)[C@H](CCC(N)=O)NC(=O)[C@@H](NC(=O)[C@H](Cc2ccc(O)cc2)NC(=O)[C@@H](NC(=O)CNC(=O)[C@H](CC(C)C)NC(=O)[C@H](CCSC)NC(=O)[C@@H]2CSSC[C@H](N)C(=O)NCC(=O)N[C@@H](CC(N)=O)C(=O)N[C@@H](CC(C)C)C(=O)N[C@@H](CO)C(=O)N[C@@H]([C@@H](C)O)C(=O)N2)[C@@H](C)O)[C@@H](C)O)C(=O)N[C@@H](CCCCN)C(=O)N[C@@H](Cc2ccccc2)C(=O)N[C@@H](Cc2cnc[nH]2)C(=O)N1)[C@@H](C)O)C(=O)NCC(=O)N[C@H](C(=O)NCC(=O)N[C@@H](C)C(=O)N1CCC[C@H]1C(N)=O)C(C)C (H-CGNLSTCMLGTYTQDFDKFHKFPQTAIGVGAP-NH2; disulfide 1-7; lactam 17-21) | –
